Experimental findings from ChEMBL document CHEMBL4706614, “Design, synthesis and biological evaluation of novel naphthoquinone-4-aminobenzensulfonamide/carboxamide derivatives as proteasome inhibitors” (Eur J Med Chem, 2021) are described below.

The test system of one experiment is MCF7. Kind of experiment: Antiproliferative activity against human MCF7 cells assessed as cell viability after 48 hrs MTT assay. The settings on record: MCF7, 48 h. The class given is functional, cell-based. The procedure, abridged: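 MTT:medium (1:9) added 4 h at 37°C, formazan dissolved in DMSO, absorbance 570 nm. DMSO solvent control; triplicate; IC50 = concentration inhibiting 50% of viability.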
On the technique in general: Formazan colour is commonly taken as a measure of viable cells.

Experiment [1] addresses T1, Proteasome component C5 (Homo sapiens) (UniProt P20618).
T1 sequence (whole entry): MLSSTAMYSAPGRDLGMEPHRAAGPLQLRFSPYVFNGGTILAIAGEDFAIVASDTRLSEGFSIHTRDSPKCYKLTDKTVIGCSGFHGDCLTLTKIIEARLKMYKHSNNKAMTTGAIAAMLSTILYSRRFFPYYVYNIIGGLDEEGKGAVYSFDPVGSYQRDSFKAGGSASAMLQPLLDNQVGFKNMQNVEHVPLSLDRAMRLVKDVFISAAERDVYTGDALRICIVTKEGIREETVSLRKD
Put plainly: Inhibition of caspase-like activity 20S proteasome beta subunit 1 of human MCF7 cells using fluorogenic substrate Z-LLE-AMC at 10 uM after 1 hr by fluorescence analysis relative to control. The class given is cell-based. In a few lines: (§1)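 Screen at 10 µM: MCF-7 lysates (sucrose/HEPES/MgCl2/EDTA buffer, 1 mM DTT) preincubated 10 min in 225 mM Tris pH 7.8, 7.5 mM MgOAc, 7.5 mM MgCl2, 45 mM KCl, 1 mM DTT; compound 1 h at 37 °C, then substrate 1 h at 37 °C; AMC release ex 360/em 460 nm versus DMSO; MG-132 positive control.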

Experiment [2] concerns the target Proteasome Macropain subunit (Homo sapiens) (UniProt P49721). Kind of experiment: Inhibition of trypsin-like activity 20S proteasome beta subunit 2 of human MCF7 cells using fluorogenic substrate Boc-LRR-AMC at 10 uM after 1 hr by fluorescence analysis relative to control. The experiment is classed as cell-based. In a few lines:
as §1

The target of experiment [3] is T2, Proteasome Macropain subunit MB1 (Homo sapiens) (UniProt P28074).
T2 sequence (whole entry): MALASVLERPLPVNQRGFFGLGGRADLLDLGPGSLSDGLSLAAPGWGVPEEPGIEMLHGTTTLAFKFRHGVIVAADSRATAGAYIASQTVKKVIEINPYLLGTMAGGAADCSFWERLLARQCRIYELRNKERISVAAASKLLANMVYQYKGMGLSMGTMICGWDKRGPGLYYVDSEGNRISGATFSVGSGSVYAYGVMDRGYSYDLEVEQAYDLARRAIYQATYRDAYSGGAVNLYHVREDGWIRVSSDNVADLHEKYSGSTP
Kind of experiment: Inhibition of chymotrypsin-like activity 20S proteasome beta subunit 5 of human MCF7 cells using fluorogenic substrate Suc-LLVY-AMC at 10 uM after 1 hr by fluorescence analysis relative to control. The class given is cell-based. The procedure, abridged: as §1

What is called IC50 is the concentration that inhibits the measured activity by half. The term inhibition denotes the share of the control response that was lost under treatment.

Active and inactive are the calls of the source. The rule behind the calls is not given here. Residues, ends and D or L forms follow the SMILES beside them. *: point of attachment. Cbz = O=C(OCc1ccccc1)*

Proteasome Macropain subunit (Homo sapiens), sequence (P49721 whole entry): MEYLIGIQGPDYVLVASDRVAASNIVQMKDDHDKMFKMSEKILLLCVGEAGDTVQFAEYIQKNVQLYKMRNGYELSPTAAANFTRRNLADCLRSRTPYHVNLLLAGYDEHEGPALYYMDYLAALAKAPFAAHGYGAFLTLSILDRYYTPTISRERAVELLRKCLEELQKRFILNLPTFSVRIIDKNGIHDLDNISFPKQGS

With `O=C(Nc1nccs1)c1ccc(NC2=C(Cl)C(=O)c3ccccc3C2=O)cc1`, the half-maximal inhibitory concentration (IC50) with MCF7 is 3.84 µM. The inhibition in experiment [1] is 3.59%; in experiment [3], 19.6%. The inhibition entry in experiment [2] is “inactive”.
On to `CC(C)c1ccccc1NC(=O)c1ccc(NC2=C(Cl)C(=O)c3ccccc3C2=O)cc1`, for which the IC50 in the experiment on MCF7 worked out at 2.61 µM. Further, the inhibition amounted to 9.94% in experiment [1] and 17.2% in experiment [3]. Moreover, the inhibition result in experiment [2] was “inactive”.
For `Cc1cc(NC(=O)c2ccc(NC3=C(Cl)C(=O)c4ccccc4C3=O)cc2)no1`, in that order: 10.2 µM, 8.36%, 18.9% and 6.55%.
On the same counts, the results for `COc1cc(NS(=O)(=O)c2ccc(NC3=C(Cl)C(=O)c4ccccc4C3=O)cc2)cc(OC)c1` are 2.2 µM, 12%, 20% and 22.7%.
On the same counts, the results for `Cc1ccc(NC(=O)c2ccc(NC3=C(Cl)C(=O)c4ccccc4C3=O)cc2)nc1` are 4.16 µM, 7.42%, 22% and “inactive”.
With `Cc1ccnc(NS(=O)(=O)c2ccc(NC3=C(Cl)C(=O)c4ccccc4C3=O)cc2)c1`, in the experiment with MCF7, the IC50 came to 2.11 µM. Besides, the inhibition in experiment [1] amounted to 3.35%; in experiment [2], 7.26%; in experiment [3], 11.7%.
On the same counts, the results for `O=C1C(Cl)=C(Nc2ccc(S(=O)(=O)Nc3ccc(Br)cc3)cc2)C(=O)c2ccccc21` are 3.37 µM, 10%, 23.8% and 22.2%.
Regarding `CC(C)c1ccccc1NS(=O)(=O)c1ccc(NC2=C(Cl)C(=O)c3ccccc3C2=O)cc1`, the IC50 in the experiment with MCF7 is 5.38 µM. The inhibition turned out to be 11.5% in experiment [1], 17.1% in experiment [2] and 20% in experiment [3].
Take `CCc1ccccc1NS(=O)(=O)c1ccc(NC2=C(Cl)C(=O)c3ccccc3C2=O)cc1`: in the experiment on MCF7, the IC50 stood at 2.43 µM. The results for the inhibition in experiment [1], in experiment [2] and in experiment [3] were 13.9%, 21.1% and 17.4%, respectively.
For `O=C(Nc1cccc(Cl)c1)c1ccc(NC2=C(Cl)C(=O)c3ccccc3C2=O)cc1`, in that order: 16.6 µM, 11.7%, 27.6% and 21.6%.
As for `Cc1cccnc1NS(=O)(=O)c1ccc(NC2=C(Cl)C(=O)c3ccccc3C2=O)cc1`, the IC50 with MCF7 is 1.91 µM. The results for the inhibition in experiment [1], in experiment [2] and in experiment [3] were 9.01%, 13% and 14.8%, respectively.
On the same counts, the results for `Cc1ccc(NS(=O)(=O)c2ccc(NC3=C(Cl)C(=O)c4ccccc4C3=O)cc2)nc1` are 1.79 µM, “inactive”, 11.6% and 10.1%.
On the same counts, the results for `Cc1csc(NS(=O)(=O)c2ccc(NC3=C(Cl)C(=O)c4ccccc4C3=O)cc2)n1` are 4.23 µM, 15.4%, 21% and 24.8%.
For `Cc1cccnc1NC(=O)c1ccc(NC2=C(Cl)C(=O)c3ccccc3C2=O)cc1`, in that order: 4.32 µM, 9.52%, “inactive” and 11.4%.
On to `Cc1cccc(NC(=O)c2ccc(NC3=C(Cl)C(=O)c4ccccc4C3=O)cc2)c1`, for which the IC50 with MCF7 was determined as 14.4 µM. The inhibition in experiment [1] was 15.1%; in experiment [2] it was 3.39%; in experiment [3] it was 14.6%.
For `O=C(Nc1ccccc1)c1ccc(NC2=C(Cl)C(=O)c3ccccc3C2=O)cc1`, in that order: 15.4 µM, 10.7%, 3.19% and 4.03%.
For `O=C1C(Cl)=C(Nc2ccc(S(=O)(=O)Nc3ccccc3Cl)cc2)C(=O)c2ccccc21`, in that order: 2.56 µM, 1.21%, 6.29% and 3.25%.
As to `O=C1C(Cl)=C(Nc2ccc(S(=O)(=O)Nc3ccc([N+](=O)[O-])cc3)cc2)C(=O)c2ccccc21`, the IC50 in the experiment on MCF7 is 2.84 µM. The figures for the inhibition in experiment [1], in experiment [2] and in experiment [3] were 14.1%, 22.7% and 26%, respectively.
`CC(C)C[C@@H](C=O)NC(=O)[C@H](CC(C)C)NC(=O)[C@H](CC(C)C)NC(=O)OCc1ccccc1` (Cbz-Leu-Leu-Leu-aldehyde): the inhibition in experiment [1] stood at 18.4%; in experiment [2] it was 51.4%; in experiment [3], 38.2%.
For the compound `O=C1C(Cl)=C(Nc2ccc(S(=O)(=O)Nc3cccc4ccccc34)cc2)C(=O)c2ccccc21`, in the experiment on MCF7, the IC50 was 3.32 µM. Further, the inhibition in experiment [1] was 15.4%; in experiment [2], 21.2%; in experiment [3], 18.4%.
For `Cc1csc(NC(=O)c2ccc(NC3=C(Cl)C(=O)c4ccccc4C3=O)cc2)n1`, in that order: 2.44 µM, 7.76%, 7.11% and 22.3%.
Regarding `COc1cccc2c1C(=O)c1c(O)c3c(c(O)c1C2=O)C[C@@](O)(C(=O)CO)C[C@@H]3O[C@H]1C[C@H](N)[C@H](O)[C@H](C)O1` [DOXORUBICIN], in the experiment on MCF7, the IC50 amounted to 0.93 µM.
As to `O=C(Nc1ccc(Cl)cc1)c1ccc(NC2=C(Cl)C(=O)c3ccccc3C2=O)cc1`, the IC50 in the experiment on MCF7 came to 4.52 µM. In experiment [1], the inhibition entry was “inactive”. For the same compound, the inhibition in experiment [2] worked out at 1.55%; in experiment [3] it was 15.8%.
On the same counts, the results for `O=C(Nc1cccnc1)c1ccc(NC2=C(Cl)C(=O)c3ccccc3C2=O)cc1` are 6.04 µM, 1.2%, “inactive” and 16.3%.
On to `O=C1C(Cl)=C(Nc2ccc(S(=O)(=O)Nc3cccnc3Cl)cc2)C(=O)c2ccccc21`, for which the IC50 in the experiment with MCF7 is 4.65 µM. Besides, the inhibition in experiment [1] is 11.2%; in experiment [2] it was 22.1%; in experiment [3], 22.4%.
As for `O=C(Nc1ccc(Cl)cn1)c1ccc(NC2=C(Cl)C(=O)c3ccccc3C2=O)cc1`, the IC50 in the experiment with MCF7 is 6.19 µM. The inhibition in experiment [1] stood at 8.55%; in experiment [3], 19.4%. The inhibition result in experiment [2] is “inactive”.
On the same counts, the results for `O=C1C(Cl)=C(Nc2ccc(S(=O)(=O)N3CCOCC3)cc2)C(=O)c2ccccc21` are 1.84 µM, 16.2%, 10.8% and 2.76%.
For `O=C1C(Cl)=C(Nc2ccc(S(=O)(=O)Nc3cccc([N+](=O)[O-])c3)cc2)C(=O)c2ccccc21`, in that order: 2.17 µM, 7.44%, 23.5% and 19.4%.
For `O=C1C(Cl)=C(Nc2ccc(S(=O)(=O)Nc3ccccc3[N+](=O)[O-])cc2)C(=O)c2ccccc21`, in that order: 3.99 µM, 14.2%, 17.3% and 21.3%.
Turning to `Cc1ccnc(NC(=O)c2ccc(NC3=C(Cl)C(=O)c4ccccc4C3=O)cc2)c1`, the IC50 in the experiment on MCF7 was found to be 1.72 µM. For the same compound, the inhibition in experiment [1] came out at 8.37%; in experiment [3] it was 16.6%. The inhibition entry in experiment [2] is “inactive”.
On the same counts, the results for `O=C(Nc1cccc2ccccc12)c1ccc(NC2=C(Cl)C(=O)c3ccccc3C2=O)cc1` are 4.8 µM, 16.7%, 16.9% and 4.41%.
On to `O=C1C(Cl)=C(Nc2ccc(S(=O)(=O)Nc3cccc(Cl)c3)cc2)C(=O)c2ccccc21`, for which the concentration for half-maximal inhibition (IC50) with MCF7 worked out at 2.1 µM. Moreover, the inhibition in experiment [1] amounted to 14.2%; in experiment [2], 24.5%; in experiment [3], 28.8%.
On the same counts, the results for `O=C(Nc1ccncc1)c1ccc(NC2=C(Cl)C(=O)c3ccccc3C2=O)cc1` are 20.8 µM, 7.87%, 2.43% and 8.96%.
